In the RNAGym collection of RNA variant scans (doi:10.1126/science.aae0568):
Variants at the floor of the assay were thinned out.

B1: tRNA (parent)
chain: GUUCCGUUGGCGUAAUGGUAACGCGUCUCCCUCCUAAGGAGAAGACUGCGGGUUCGAGUCCCGUACGGAACG

Variants of: B1
Experiment: yeast fitness relative to wild type (ratio to wild type); higher = fitter; tRNA-Arg(CCU), competitive growth, 37 C, YPD
How it was run: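 Gene amplicons from the start population and from each of six end populations were read by 100-nucleotide paired-end sequencing. Those end populations came from pooled Saccharomyces cerevisiae strains carrying tRNA-Arg(CCU) gene variants at the native locus, competed in YPD at 37°C for 24 hours. Fitness relative to wild type was worked out from changes in genotype frequencies. Genotypes needed ≥ 100 starting reads, and estimates < 0.5 were set to 0.5.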

Variant | yeast fitness
A14G U53A | 0.63
A14G U53C | 0.775
A14U A21U U32G A37G A45G C55A | ≤ 0.5
A14U C24U G48C C62U A70C | ≤ 0.5
A14U C29A C49A | ≤ 0.5
A14U A21U G58C | ≤ 0.5
A14U A15U C49A G51C U59A | ≤ 0.5
A14U G23U U59A | ≤ 0.5
A14U A36U G38A U54A | 0.536
A14U C33U | ≤ 0.5
A14U C33A | 0.629
A14U C33G | ≤ 0.5
A14U U26C A42U C60G | ≤ 0.5
A14U G17C U28C C30G G41C A42C U47C G50A C62A | ≤ 0.5
A14U U19A C24U C55G A70U | 0.532
A14G U32A C62U | ≤ 0.5
A14U A21G A70C | 0.543
A14U A21U C49U G67C | ≤ 0.5
A14U C22U G25A C55G C60U | ≤ 0.5
A14U C31A | 0.544
A14U A65C | 0.611
A14U A65G | 0.559
A14U A65U | 0.639
A14U G67C | 0.729

Variant | yeast fitness
A14U G67U | 0.562
A14U A37U C61G C62U | ≤ 0.5
A14U C34U G39C | 0.56
A14U G17A G23A G68C | ≤ 0.5
A14U U19A C55A C61G | ≤ 0.5
A14U G17C | 0.514
A14U U26G C33A A40U A69U | ≤ 0.5
A14U G23A C29G C46A C55G | 0.57
A14U A15C C31G A43U A70G | 0.556
A14U G52A | ≤ 0.5
A14U G52U | 0.592
A14U A40C A57C C60U | ≤ 0.5
A14U A20U G52U | 0.591
A14U A43U A45G | 0.634
A14U G18A U35A A57C C62U | ≤ 0.5
A14U U26G G39C A70U | ≤ 0.5
A14U C30A C31G G41C A70U | ≤ 0.5
A14U C22G C60G | ≤ 0.5
A14G U47G C62U | ≤ 0.5
A14U A40U G58C | 0.547
A14U C29A U54A U59A | 0.574
A14U A37C G44A | 0.757
A14U A36U G38A | ≤ 0.5
A14U C49G C60A | ≤ 0.5

Variant | yeast fitness
A14U C24U G48C | ≤ 0.5
A14U G17C A57G | 0.505
A14U U26A C30U A69C | ≤ 0.5
A14U A36U A69U | 0.629
A14U C55U | ≤ 0.5
A14U A40U A69U | 0.592
A14U A40U | 0.597
A14U A40G | 0.707
A14U C24G C31A A40G G44C C55U | ≤ 0.5
A14U U16A C27G A40U | ≤ 0.5
A14U G17A G23A G63A | ≤ 0.5
A14U A43C A65U | ≤ 0.5
A14U G25C C66U | ≤ 0.5
A14U A21G G39C A45G | ≤ 0.5
A14U A37C G44A A70G | 0.551
A14U C60U C62U A70G | ≤ 0.5
A14U C24U C33G A65U C66U A69C | ≤ 0.5
A14U G68C | 0.694
A14U G68A | 0.721
A14U A15C C31G G50A | 0.665
A14U G51A C61G | 0.602
A14U C34U A40U G50C | ≤ 0.5
A14U C24G G41A G44A C61U | ≤ 0.5
A14G U59C | 0.923

Variant | yeast fitness
A14G U59G | 0.774
A14U A36U G63A | 0.533
A14U A20G G44C | ≤ 0.5
A14U G68C A70G | ≤ 0.5
A14U C27U C29G C31U C61G | ≤ 0.5
A14U A20G C24A C31U C33U A37U G48A A69U | ≤ 0.5
A14U C66A | 0.508
A14U C66U | 0.756
A14U A21C A36C C49A C66G | ≤ 0.5
A14U G17A C22U | ≤ 0.5
A14U C24G G41A G44A U53A | 0.55
A14U A21C G41A A45G | ≤ 0.5
A14U C22U A40U G44C | ≤ 0.5
A14U G38A G58A | ≤ 0.5
A14U C30A A43C G63A | ≤ 0.5
A14U A43G A57C C60G C61A | ≤ 0.5
A14U A20U A36U | 0.568
A14U A70C | 0.596
A14U A43U A45G G68A | ≤ 0.5
A14U C24U C34U C49G | ≤ 0.5
A14U A42C C46A | ≤ 0.5
A14U A20C C27U U35C G48A A70U | ≤ 0.5
A14U C30A U32C | ≤ 0.5
A14U C61U | 0.591

Variant | yeast fitness
A14U C33A A42C G52A | 0.515
A14U G48C A70C | ≤ 0.5
A14U C29G C62U | ≤ 0.5
A14U U16G U19A A42G C61G | 0.535
A14U C24G A36U | ≤ 0.5
A14U U26G A36G C60A | ≤ 0.5
A14U G48C C66A | ≤ 0.5
A14U A42C U54A G67C A69U | ≤ 0.5
A14U A21G C61G A70U | ≤ 0.5
A14U A15G A65G | ≤ 0.5
A14U C29U A37U A69U | ≤ 0.5
A14U G68C A69C | ≤ 0.5
A14U C34G A37C C62U | ≤ 0.5
A14U C30G C33A | 0.529
A14U C24U C33A G44C U47C U64G | ≤ 0.5
A14U C24G A36G G68U | ≤ 0.5
A14U C27G A57U | 0.527
A14U C24A C55G | ≤ 0.5
A14U A36G A40G A65U | ≤ 0.5
A14G U54G A70C | ≤ 0.5
A14U A36G A40G | ≤ 0.5
A14U C55G C61G C66U | ≤ 0.5
A14U C24G G41A G44A U53A C66U | 0.533
A14U G17U C24A C30G | ≤ 0.5

Variant | yeast fitness
A14U A36C | 0.586
A14U A36U | 0.531
A14U G23A C29G C46A C55G A57U C62U | ≤ 0.5
A14U C27G G52A G63C | ≤ 0.5
A14U C27U C55G G68C | ≤ 0.5
A14U A20C C24U | ≤ 0.5
A14U A20C C24A | 0.554
A14U A37U C62G A70U | ≤ 0.5
A14U U19A G23C C29A C66A | 0.549
A14U A43C C62U C66U | ≤ 0.5
A14U A20C C22U C24U C49G U53A G56C | 0.547
A14U C22A A57C | ≤ 0.5
A14U A40G C62G | ≤ 0.5
A14U A21U C31U A43U G44C | ≤ 0.5
A14U A15G A21C | 0.536
A14U G23A A36G | ≤ 0.5
A14U G23A U28A C30A | ≤ 0.5
A14U G18C G25A A70G | ≤ 0.5
A14U A21C C29U | 0.538
A14U A21G C34G A57U A69U | 0.655
A14U A20U A42G A65C A69C A70G | ≤ 0.5
A14U U26C A42U | 0.676
A14U C30G C55U | ≤ 0.5
A14U C27U | 0.594

Variant | yeast fitness
A14U C27A | 0.76
A14U U19A G23A A43C U47C A57C | ≤ 0.5
A14U C33G A42C C49U C55G | ≤ 0.5
A14U C24G U26G G56C | ≤ 0.5
A14U A40U G67A | 0.539
A14U C34G A43C C62A A70U | ≤ 0.5
A14U C22U | 0.54
A14U C30U C31A G63C | ≤ 0.5
A14G U35G G52C | ≤ 0.5
A14U C27G C34A C61U C66G A69U | ≤ 0.5
A14U C22A A43G C49U | ≤ 0.5
A14G U47A | 0.776
A14G U47C | 0.871
A14G U47G | 0.516
A14U C24G C46G G52A | ≤ 0.5
A14U G48U | 0.567
A14U G48A | 0.931
A14U A43G C62U | ≤ 0.5
A14U C46G | 0.612
A14U C27G C66U | ≤ 0.5
A14U A21G G58A | ≤ 0.5
A14U A15G C49G | ≤ 0.5
A14U C34G A43U C46A C62U A69C | ≤ 0.5
